Source: ChEMBL document CHEMBL1909495, “Synthesis and kinetic testing of new inhibitors for a metallo-β-lactamase from Klebsiella pneumonia and Pseudomonas aeruginosa” (Eur J Med Chem, 2011)

Legend:
[1] = target: Beta-lactamase (Pseudomonas aeruginosa) (UniProt Q79MP6); assay: Inhibition of Pseudomonas aeruginosa metallo-beta-lactamase IMP-1 expressed in Escherichia coli BL21(DE3) using CENTA as substrate at 10 uM by spectrophotometric analysis
Outline: (§1)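 Single-point screen with inhibitor at 10 µM against IMP-1 lacking the 21-residue signal peptide (2 nM final). Buffer was 50 mM HEPES pH 7.0 with 0.1 M NaCl, 100 µM ZnCl2 and BSA at 20 µg/mL. Substrate was CENTA at 70 µM. CENTA hydrolysis was followed by 4-nitrophenolate absorbance at 405 nm and reported as percent inhibition.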

Klebsiella pneumoniae [2] = assay: Inhibition of Klebsiella pneumoniae metallo-beta-lactamase IMP-1 expressed in Escherichia coli BL21(DE3) using CENTA as substrate at 10 uM by spectrophotometric analysis; outline: as §1
[3] = target: Beta-lactamase (Pseudomonas aeruginosa) (UniProt Q79MP6); assay: Competitive inhibition of Pseudomonas aeruginosa metallo-beta-lactamase IMP-1 expressed in Escherichia coli BL21(DE3) using CENTA as substrate by spectrophotometric analysis
Outline: (§2)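 IMP-1 lacking the first 21 signal-peptide residues, recombinantly expressed and purified, at 2 nM final. Buffer was 50 mM HEPES, 0.1 M NaCl, 100 µM ZnCl2, pH 7.0, with BSA at 20 µg/mL final. CENTA was varied from 5 to 70 µM final at three inhibitor concentrations. 4-Nitrophenolate release was read at 405 nm on a plate reader, and data were fitted by non-linear regression.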

Klebsiella pneumoniae [4] = assay: Competitive inhibition of Klebsiella pneumoniae metallo-beta-lactamase IMP-1 expressed in Escherichia coli BL21(DE3) using CENTA as substrate by spectrophotometric analysis; outline: as §2
[5] = target: Beta-lactamase (Pseudomonas aeruginosa) (UniProt Q79MP6); assay: Uncompetitive inhibition of Pseudomonas aeruginosa metallo-beta-lactamase IMP-1 expressed in Escherichia coli BL21(DE3) using CENTA as substrate by spectrophotometric analysis; outline: as §2
Klebsiella pneumoniae [6] = assay: Uncompetitive inhibition of Klebsiella pneumoniae metallo-beta-lactamase IMP-1 expressed in Escherichia coli BL21(DE3) using CENTA as substrate by spectrophotometric analysis; outline: as §2

Beta-lactamase (Pseudomonas aeruginosa), sequence (Q79MP6 19-246 limits assumed): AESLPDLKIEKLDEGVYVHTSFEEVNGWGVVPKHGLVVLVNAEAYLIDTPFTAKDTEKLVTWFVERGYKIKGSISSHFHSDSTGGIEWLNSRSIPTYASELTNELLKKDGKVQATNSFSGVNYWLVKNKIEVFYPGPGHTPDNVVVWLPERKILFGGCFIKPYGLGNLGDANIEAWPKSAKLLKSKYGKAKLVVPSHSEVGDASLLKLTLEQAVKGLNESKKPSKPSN

SMILES | inhibition [1] | inhibition (Klebsiella pneumoniae [2]) | Kic [3] | Kic (Klebsiella pneumoniae [4]) | Kiuc [5] | Kiuc (Klebsiella pneumoniae [6])
Cc1ccc(-n2c(-c3ccccc3)c(-c3ccccc3)c3c2ncn2cnnc32)cc1 | 4% | 4% |  |  |  | 
Cc1ccc(-n2cc(-c3ccccc3)c(C#N)c2N)cc1 | 0% | 0% |  |  |  | 
Cc1ccc(-n2c(-c3ccccc3)c(-c3ccccc3)c3c2ncn2c(=S)[nH]nc32)cc1 | 14% | 14% | 15 µM | 15 µM |  | 
Cc1ccc(-n2c(-c3ccccc3)c(-c3ccccc3)c3c(N/N=C/c4ccccc4)ncnc32)cc1 | 13% | 13% | 18 µM | 18 µM |  | 
COc1ccc(-n2c(-c3ccccc3)c(-c3ccccc3)c3c(Cl)ncnc32)cc1 | 15% | 15% | 12 µM | 12 µM | 182 µM | 182 µM
COc1ccc(-n2cc(-c3ccccc3)c(C#N)c2N)cc1 | 0% | 0% |  |  |  | 
Cc1ccc(-n2cc(-c3ccccc3)c3c(O)ncnc32)cc1 | 0% | 0% |  |  |  | 
COc1ccc(-n2c3c(c(-c4ccccc4)c2-c2ccccc2)C(=C(C#N)C#N)NC=N3)cc1 | 17% | 17% | 29 µM | 29 µM | 225 µM | 225 µM
Cc1ccc(-n2c(-c3ccccc3)c(-c3ccccc3)c3c2ncn2c(C)nnc32)cc1 | 7% | 7% |  |  |  | 
Cc1ccc(-n2cc(-c3ccccc3)c3c(Cl)ncnc32)cc1 | 9% | 9% | 33 µM | 33 µM | 106 µM | 106 µM
Cc1ccc(-n2c(-c3ccccc3)c(-c3ccccc3)c3c(Cl)ncnc32)cc1 | 10% | 10% | 19 µM | 19 µM | 112 µM | 112 µM
